Assay results from ChEMBL document CHEMBL3244411, “A new warfarin metabolite: structure and function” (J Med Chem, 1978).
Active and inactive are the calls of the source. The rule behind the calls is not given here.

Assays:
[1] = Activity at cytochrome P450 in rat liver microsomes treated with (S)-warfarin measured for 10 mins by LC-UV analysis; format: ADME
Summary of the method: (§1)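 Male Wistar rat hepatic microsomes, 8.0 mg protein in 4.0 mL 0.01 M TES-0.002 M MgCl2, pH 7.4. Enantiopure warfarin sodium 1.0 mg (3.0 × 10^-6 mol) with an NADPH-generating system (NADP 1.25 μmol, glucose 6-phosphate 62.1 μmol). Preincubated 1.0 min at 37 °C, started with G6P dehydrogenase 5.0 units, stopped after 10 min by filtration. Metabolites separated and quantified by LC against external standards.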

[2] = Activity at cytochrome P450 in rat liver microsomes treated with (R)-warfarin measured for 10 mins by LC-UV analysis; format: ADME; summary of the method: as §1
[3] = test system: Salmonella typhimurium; assay: Mutagenicity in Salmonella typhimurium TA98 by Ames test in presence of liver microsomes; format: toxicity, organism-based; conditions: salmonella enterica subsp. enterica serovar typhimurium
[4] = test system: Salmonella typhimurium; assay: Mutagenicity in Salmonella typhimurium TA100 by Ames test in presence of liver microsomes; format: toxicity, organism-based; conditions: salmonella enterica subsp. enterica serovar typhimurium
[5] = test system: Salmonella typhimurium; assay: Mutagenicity in Salmonella typhimurium TA1535 by Ames test in presence of liver microsomes; format: toxicity, organism-based; conditions: salmonella enterica subsp. enterica serovar typhimurium
[6] = test system: Salmonella typhimurium; assay: Mutagenicity in Salmonella typhimurium TA1537 by Ames test in presence of liver microsomes; format: toxicity, organism-based; conditions: salmonella enterica subsp. enterica serovar typhimurium
[7] = test system: Liver microsome; assay: Drug metabolism in rat liver microsomes by LC-UV analysis; format: ADME
[8] = Activity at cytochrome P450 in PCN-induced rat liver microsomes treated with (R)-warfarin at 0.15 mmol measured under acidic conditions by LC-UV analysis in presence of cumene hydroperoxide; format: ADME
Summary of the method: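 Liver microsomes from PCN-induced rats (100 mg/kg/day ip in corn oil for 3 days), 200 mL at 2.0 mg protein/mL in TES–MgCl2, pH 7.4, with (R)-warfarin sodium 1.5 × 10^-4 mol. Preincubated 5 min at 37 °C with shaking, started with cumene hydroperoxide 1.6 × 10^-4 mol, given a second equal addition at 10 min, stopped at 30 min on ice. Product isolated by preparative C18 LC.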

[9] = Activity at cytochrome P450 in rat liver microsomes treated with (S)-warfarin at 3 umol measured under acidic conditions by LC-UV analysis in presence of NADPH; format: ADME
Summary of the method: (§2)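 Male Wistar rat liver microsomes, uninduced or phenobarbital-induced (100 mg/kg/day ip in saline for 3 days, harvested 24 h after the last dose). Per 4.0 mL of 0.01 M TES–0.002 M MgCl2, pH 7.4: (R)- or (S)-warfarin sodium 3.0 × 10^-6 mol, NADP 1.25 µmol, glucose 6-phosphate 62.1 µmol, 8.0 mg protein. Preincubated 1.0 min at 37 °C, started with yeast G6P dehydrogenase (5.0 units), stopped by filtration after 10 min. Products quantified by LC against external standards.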

[10] = Activity at cytochrome P450 in phenobarbital-induced rat liver microsomes treated with (S)-warfarin at 3 umol measured under acidic conditions by LC-UV analysis in presence of NADPH; format: ADME; summary of the method: as §2
[11] = test system: Rattus norvegicus; assay: Anticoagulant activity in rat plasma at 100 mg/kg, ip measured after 12 hrs by one-stage clotting assay; format: functional, organism-based; design: dose 100 mg/kg
Summary of the method: (§3)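 Six rats per group given 100 mg/kg ip, as sodium salt in saline or as free acid in corn oil. At 12 h, rats were anesthetized and blood drawn from the posterior vena cava into 3.8% trisodium citrate; plasma was taken at 2000g for 10 min. Clotting measured by one-stage fibrometer assay, and individual factors by a published method. Controls received vehicle or racemic warfarin sodium at 10 mg/kg ip.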

[12] = test system: Rattus norvegicus; assay: Antagonism of extrinsic coagulation factor-2 synthesis in rat plasma at 100 mg/kg, ip measured after 12 hrs; format: functional, organism-based; design: dose 100 mg/kg; summary of the method: as §3
[13] = test system: Rattus norvegicus; assay: Antagonism of extrinsic coagulation factor-7 synthesis in rat plasma at 100 mg/kg, ip measured after 12 hrs; format: functional, organism-based; design: dose 100 mg/kg; summary of the method: as §3
[14] = test system: Rattus norvegicus; assay: Antagonism of extrinsic coagulation factor-10 synthesis in rat plasma at 100 mg/kg, ip measured after 12 hrs; format: functional, organism-based; design: dose 100 mg/kg; summary of the method: as §3
[15] = test system: Rattus norvegicus; assay: Antagonism of intrinsic coagulation factor-8 synthesis in rat plasma at 100 mg/kg, ip measured after 12 hrs; format: functional, organism-based; design: dose 100 mg/kg; summary of the method: as §3
[16] = test system: Rattus norvegicus; assay: Antagonism of intrinsic coagulation factor-9 synthesis in rat plasma at 100 mg/kg, ip measured after 12 hrs; format: functional, organism-based; design: dose 100 mg/kg; summary of the method: as §3
[17] = test system: Rattus norvegicus; assay: Effect on fibrinogen level in rat plasma at 100 mg/kg, ip measured after 24 hrs; format: functional, organism-based; design: dose 100 mg/kg
[18] = test system: Rattus norvegicus; assay: Toxicity in ip dosed rat; format: organism-based; conditions: in vivo
[19] = test system: Salmonella typhimurium; assay: Mutagenicity in Salmonella typhimurium TA98 by Ames test; format: toxicity, organism-based; conditions: salmonella enterica subsp. enterica serovar typhimurium
[20] = test system: Salmonella typhimurium; assay: Mutagenicity in Salmonella typhimurium TA100 by Ames test; format: toxicity, organism-based; conditions: salmonella enterica subsp. enterica serovar typhimurium
[21] = test system: Salmonella typhimurium; assay: Mutagenicity in Salmonella typhimurium TA1535 by Ames test; format: toxicity, organism-based; conditions: salmonella enterica subsp. enterica serovar typhimurium
[22] = test system: Salmonella typhimurium; assay: Mutagenicity in Salmonella typhimurium TA1537 by Ames test; format: toxicity, organism-based; conditions: salmonella enterica subsp. enterica serovar typhimurium
[23] = Drug metabolism in rat liver microsomes assessed as cytochrome P450-mediated 4-hydroxy-3-(3-oxo-1-phenyl-1-butenyl)-2H-1-benzopyran-2-one metabolite formation at 3 umol measured under acidic conditions by LC-UV analysis in presence of NADPH; format: ADME; summary of the method: as §2
[24] = Drug metabolism in phenobarbital-induced rat liver microsomes assessed as cytochrome P450-mediated 4-hydroxy-3-(3-oxo-1-phenyl-1-butenyl)-2H-1-benzopyran-2-one metabolite formation at 3 umol measured under acidic conditions by LC-UV analysis in presence of NADPH; format: ADME; summary of the method: as §2
[25] = Drug metabolism in rat liver microsomes assessed as cytochrome P450-mediated 4-oxo-3-(3-oxo-1-phenylbut-1-enyl)-4H-chromen-2-olate metabolite formation at 3 umol measured under basic conditions by LC-UV analysis in presence of NADPH; format: ADME; summary of the method: as §2
[26] = Drug metabolism in phenobarbital-induced rat liver microsomes assessed as cytochrome P450-mediated 4-oxo-3-(3-oxo-1-phenylbut-1-enyl)-4H-chromen-2-olate metabolite formation at 3 umol measured under basic conditions by LC-UV analysis in presence of NADPH; format: ADME; summary of the method: as §2
[27] = Drug metabolism in rat liver microsomes assessed as cytochrome P450-mediated 4-hydroxy-3-(3-oxo-1-phenyl-1-butenyl)-2H-1-benzopyran-2-one metabolite formation by LC-UV analysis in presence of nitrogen; format: ADME
Summary of the method: (§4)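 Same NADPH-supported microsomal incubation (warfarin 3.0 × 10^-6 mol, 8.0 mg protein, 4.0 mL TES–MgCl2, pH 7.4). Flasks were sealed with a septum and equilibrated under the stated gas atmosphere for 15 min on ice, then incubated at 37 °C. Products quantified by LC.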

[28] = Drug metabolism in rat liver microsomes assessed as cytochrome P450-mediated 4-hydroxy-3-(3-oxo-1-phenyl-1-butenyl)-2H-1-benzopyran-2-one metabolite formation by LC-UV analysis in presence of carbon monoxide-oxygen mixture at ratio of 80:20; format: ADME; summary of the method: as §4
[29] = Drug metabolism in rat liver microsomes assessed as cytochrome P450-mediated 4'-hydroxywarfarin metabolite formation by LC-UV analysis in presence of carbon monoxide-oxygen mixture at ratio of 80:20; format: ADME; summary of the method: as §4
[30] = Drug metabolism in rat liver microsomes assessed as cytochrome P450-mediated 6-hydroxywarfarin metabolite formation by LC-UV analysis in presence of carbon monoxide-oxygen mixture at ratio of 80:20; format: ADME; summary of the method: as §4
[31] = Drug metabolism in rat liver microsomes assessed as cytochrome P450-mediated 7-hydroxywarfarin metabolite formation by LC-UV analysis in presence of carbon monoxide-oxygen mixture at ratio of 80:20; format: ADME; summary of the method: as §4
[32] = Drug metabolism in rat liver microsomes assessed as cytochrome P450-mediated 4-hydroxy-3-(3-oxo-1-phenyl-1-butenyl)-2H-1-benzopyran-2-one metabolite formation measured for 10 mins by LC-UV analysis; format: ADME
Summary of the method: (§5)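 Time course with (S)-warfarin in uninduced rat liver microsomes (cytochrome P-450 1.0 nmol/mg protein; protein 2 mg/mL) at 37 °C and pH 7.4. NADPH-supported TES–MgCl2 incubation, with products quantified by LC. Single determination from a pool of five rats.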

[33] = Drug metabolism in rat liver microsomes assessed as cytochrome P450-mediated 4'-hydroxywarfarin metabolite formation measured for 10 mins by LC-UV analysis; format: ADME; summary of the method: as §5
[34] = Drug metabolism in rat liver microsomes assessed as cytochrome P450-mediated 6-hydroxywarfarin metabolite formation measured for 10 mins by LC-UV analysis; format: ADME; summary of the method: as §5
[35] = Drug metabolism in rat liver microsomes assessed as cytochrome P450-mediated 7-hydroxywarfarin metabolite formation measured for 10 mins by LC-UV analysis; format: ADME; summary of the method: as §5
[36] = Drug metabolism in rat liver microsomes assessed as cytochrome P450-mediated 4-hydroxy-3-(3-oxo-1-phenyl-1-butenyl)-2H-1-benzopyran-2-one metabolite formation measured after 10 mins by LC-UV analysis; format: ADME; summary of the method: as §5
[37] = Drug metabolism in rat liver microsomes assessed as cytochrome P450-mediated 4'-hydroxywarfarin metabolite formation measured after 10 mins by LC-UV analysis; format: ADME; summary of the method: as §5
[38] = Drug metabolism in rat liver microsomes assessed as cytochrome P450-mediated 6-hydroxywarfarin metabolite formation measured after 10 mins by LC-UV analysis; format: ADME; summary of the method: as §5
[39] = Drug metabolism in rat liver microsomes assessed as cytochrome P450-mediated 7-hydroxywarfarin metabolite formation measured after 10 mins by LC-UV analysis; format: ADME; summary of the method: as §5
[40] = Drug metabolism in PCN-induced rat liver microsomes assessed as cytochrome P450-mediated 4-hydroxy-3-(3-oxo-1-phenyl-1-butenyl)-2H-1-benzopyran-2-one metabolite formation at 0.15 mmol measured per nmol of CYP450 by LC-UV analysis
[41] = Activity at cytochrome P450 in rat liver microsomes treated with (S)-warfarin measured after 10 mins by LC-UV analysis; format: ADME; summary of the method: as §1
[42] = Activity at cytochrome P450 in rat liver microsomes treated with (R)-warfarin measured after 10 mins by LC-UV analysis; format: ADME; summary of the method: as §1

CC(=O)CC(c1ccccc1)c1c(O)c2ccccc2oc1=O (centres undefined) [WARFARIN]
Drug metabolism [1]: metabolite_detected | Drug metabolism [2]: metabolite_detected | Activity [3]: Non-toxic | Activity [4]: Non-toxic | Activity [5]: Non-toxic | Activity [6]: Non-toxic | Drug metabolism [7]: metabolite_notdetected | Drug metabolism [8]: metabolite_detected | Drug metabolism [9]: metabolite_detected | Drug metabolism [10]: metabolite_detected | Activity [11]: inactive | inhibition [12]: inactive | inhibition [13]: inactive | inhibition [14]: inactive | inhibition [15]: inactive | inhibition [16]: inactive | Activity [17]: inactive | Activity [18]: Non-toxic | Activity [19]: Non-toxic | Activity [20]: Non-toxic | Activity [21]: Non-toxic | Activity [22]: Non-toxic

CC(=O)C[C@@H](c1ccccc1)c1c(O)c2ccccc2oc1=O
Drug metabolism [23]: metabolite_detected | Drug metabolism [24]: metabolite_detected | Drug metabolism [25]: metabolite_detected | Drug metabolism [26]: metabolite_detected | Drug metabolism [27]: metabolite_notdetected | Drug metabolism [28]: metabolite_detected | Drug metabolism [29]: metabolite_detected | Drug metabolism [30]: metabolite_detected | Drug metabolism [31]: metabolite_detected | Drug metabolism [32]: metabolite_detected | Drug metabolism [33]: metabolite_detected | Drug metabolism [34]: metabolite_detected | Drug metabolism [35]: metabolite_detected | Drug metabolism [36]: metabolite_notdetected | Drug metabolism [37]: metabolite_detected | Drug metabolism [38]: metabolite_detected | Drug metabolism [39]: metabolite_detected | Drug metabolism [40]: 0.19 nmol/min

CC(=O)CC(c1ccc(O)cc1)c1c(O)oc2ccccc2c1=O (centres undefined)
Drug metabolism [41]: metabolite_detected | Drug metabolism [42]: metabolite_detected | Drug metabolism [1]: metabolite_detected | Drug metabolism [2]: metabolite_detected
